According to publication PMC9444296 (Investigative Radiology, 2022):

What was measured:
[1] = Gd remaining in rat tissues after toxicity study; type: in vivo; conditions: for Measured Concentration of Gd, Mean: day 29, ICP-MS
Method in brief: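 Femur, abdominal skin, liver, brain, quadriceps, lung, heart, kidney, spleen, colon and jejunum were collected, and residual Gd was measured by ICP-MS.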

EDB protein fragment = EDB protein fragment (Homo sapiens, UniProt P02751); assay: Binding affinity by surface plasmon resonance; conditions: read-out: average binding affinity (Kd); SPR, n = 4
Method in brief: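 EDB protein fragment desalted into 10 mM PBS pH 7.4, then amine-coupled to a CM5 chip active cell (25 μg/mL in 10 mM acetate pH 4.5, 3 min at 10 μL/min, about 1500 RU). Both cells were ethanolamine-blocked (pH 8.5, 7 min). Test compound (1.0 mM stock in 0.05% Tween-20/10 mM PBS pH 7.4 running buffer) was injected at varying concentrations for 120 s at 50 μL/min, with 5 min dissociation. Kd came from instrument evaluation software.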

[2] = Metabolic stability in CD1 mouse hepatocytes; type: in vitro ADME; conditions: 2 hours of incubation, LC-MS/MS
CAV1.2 = CAV1.2 (Homo sapiens, UniProt Q13936); assay: SAFETYscan E/IC50 assay, CAV1.2; type: biochemical; conditions: concentration range 0.005 to 100 μM
Chain of CAV1.2 (P54289 957-1103): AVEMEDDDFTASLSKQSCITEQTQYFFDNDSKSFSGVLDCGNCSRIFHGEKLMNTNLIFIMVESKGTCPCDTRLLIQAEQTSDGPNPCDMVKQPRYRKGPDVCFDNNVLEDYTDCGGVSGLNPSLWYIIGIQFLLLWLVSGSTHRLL
Chain of CAV1.2 (Q08289 whole entry, further chain, the tested form may be a part): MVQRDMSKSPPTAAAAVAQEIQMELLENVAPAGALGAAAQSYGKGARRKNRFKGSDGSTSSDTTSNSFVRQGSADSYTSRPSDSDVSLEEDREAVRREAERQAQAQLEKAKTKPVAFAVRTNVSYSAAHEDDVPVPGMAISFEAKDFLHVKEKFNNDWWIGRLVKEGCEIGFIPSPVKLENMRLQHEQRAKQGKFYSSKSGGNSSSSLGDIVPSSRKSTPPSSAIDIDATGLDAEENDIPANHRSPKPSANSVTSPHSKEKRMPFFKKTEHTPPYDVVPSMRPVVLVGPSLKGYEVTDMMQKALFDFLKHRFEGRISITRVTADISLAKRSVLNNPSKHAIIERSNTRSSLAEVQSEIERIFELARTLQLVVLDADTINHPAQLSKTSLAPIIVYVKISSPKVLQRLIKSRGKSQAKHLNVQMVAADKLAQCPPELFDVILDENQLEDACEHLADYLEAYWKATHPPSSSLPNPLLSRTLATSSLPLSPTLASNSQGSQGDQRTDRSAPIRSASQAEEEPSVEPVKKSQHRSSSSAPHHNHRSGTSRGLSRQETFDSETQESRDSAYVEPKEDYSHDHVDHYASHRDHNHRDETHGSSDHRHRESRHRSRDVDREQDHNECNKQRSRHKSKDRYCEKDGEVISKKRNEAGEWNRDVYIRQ
Chain of CAV1.2 (Q13936 whole entry, the tested form may be a part): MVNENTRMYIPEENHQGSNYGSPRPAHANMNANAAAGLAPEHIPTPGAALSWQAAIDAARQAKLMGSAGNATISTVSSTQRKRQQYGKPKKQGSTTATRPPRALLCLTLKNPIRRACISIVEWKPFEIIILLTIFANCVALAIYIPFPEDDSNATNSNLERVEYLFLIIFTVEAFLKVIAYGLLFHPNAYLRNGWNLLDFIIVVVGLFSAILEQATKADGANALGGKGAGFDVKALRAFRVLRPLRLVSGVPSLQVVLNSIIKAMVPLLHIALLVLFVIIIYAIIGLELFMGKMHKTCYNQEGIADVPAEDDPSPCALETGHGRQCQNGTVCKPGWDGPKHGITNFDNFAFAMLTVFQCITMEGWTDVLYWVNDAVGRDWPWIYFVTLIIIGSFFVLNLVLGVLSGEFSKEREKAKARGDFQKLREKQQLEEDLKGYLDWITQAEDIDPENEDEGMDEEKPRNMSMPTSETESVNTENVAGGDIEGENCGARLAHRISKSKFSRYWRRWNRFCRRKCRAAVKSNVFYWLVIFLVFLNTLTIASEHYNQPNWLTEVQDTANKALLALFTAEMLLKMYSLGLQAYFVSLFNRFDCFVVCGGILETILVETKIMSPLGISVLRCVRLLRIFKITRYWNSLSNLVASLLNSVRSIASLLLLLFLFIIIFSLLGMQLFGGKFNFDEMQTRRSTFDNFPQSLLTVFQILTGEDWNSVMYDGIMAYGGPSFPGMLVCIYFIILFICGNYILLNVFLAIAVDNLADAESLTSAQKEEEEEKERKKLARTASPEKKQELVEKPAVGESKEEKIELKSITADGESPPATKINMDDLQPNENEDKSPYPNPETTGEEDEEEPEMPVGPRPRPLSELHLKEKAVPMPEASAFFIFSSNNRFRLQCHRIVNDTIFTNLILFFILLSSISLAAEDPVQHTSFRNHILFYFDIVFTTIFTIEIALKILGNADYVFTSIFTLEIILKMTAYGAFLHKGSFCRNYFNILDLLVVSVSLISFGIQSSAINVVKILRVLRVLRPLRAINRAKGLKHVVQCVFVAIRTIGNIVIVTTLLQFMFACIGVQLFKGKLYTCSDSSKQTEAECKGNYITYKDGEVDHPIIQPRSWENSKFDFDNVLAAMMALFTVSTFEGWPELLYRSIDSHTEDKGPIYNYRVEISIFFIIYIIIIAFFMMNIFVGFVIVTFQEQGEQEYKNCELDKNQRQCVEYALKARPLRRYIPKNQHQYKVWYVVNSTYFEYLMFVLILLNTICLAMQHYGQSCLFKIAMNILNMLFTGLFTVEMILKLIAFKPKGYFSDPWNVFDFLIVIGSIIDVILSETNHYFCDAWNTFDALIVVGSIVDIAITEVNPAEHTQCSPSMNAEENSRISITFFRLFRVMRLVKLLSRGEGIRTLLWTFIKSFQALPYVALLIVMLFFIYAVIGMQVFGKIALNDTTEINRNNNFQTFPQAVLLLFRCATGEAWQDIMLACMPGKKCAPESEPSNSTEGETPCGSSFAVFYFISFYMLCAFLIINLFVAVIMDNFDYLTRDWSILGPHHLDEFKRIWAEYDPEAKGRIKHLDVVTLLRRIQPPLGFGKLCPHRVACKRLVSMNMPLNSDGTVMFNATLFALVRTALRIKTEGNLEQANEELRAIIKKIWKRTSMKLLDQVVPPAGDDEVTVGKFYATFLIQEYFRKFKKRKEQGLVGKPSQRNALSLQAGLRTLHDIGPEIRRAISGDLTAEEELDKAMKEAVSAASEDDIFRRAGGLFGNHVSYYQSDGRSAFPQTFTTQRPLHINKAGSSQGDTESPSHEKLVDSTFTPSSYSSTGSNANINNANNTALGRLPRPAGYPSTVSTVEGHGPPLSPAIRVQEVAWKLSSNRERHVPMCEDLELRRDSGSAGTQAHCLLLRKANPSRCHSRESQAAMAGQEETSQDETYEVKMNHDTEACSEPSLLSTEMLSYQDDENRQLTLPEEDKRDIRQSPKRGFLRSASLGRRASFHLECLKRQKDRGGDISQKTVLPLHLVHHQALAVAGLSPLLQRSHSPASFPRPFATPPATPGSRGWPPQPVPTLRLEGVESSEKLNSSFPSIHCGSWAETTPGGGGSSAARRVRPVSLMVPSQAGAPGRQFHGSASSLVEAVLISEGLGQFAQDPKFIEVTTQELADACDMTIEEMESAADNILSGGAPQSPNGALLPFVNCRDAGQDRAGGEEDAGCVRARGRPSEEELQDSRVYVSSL
Chain of CAV1.2 (P54289 25-956): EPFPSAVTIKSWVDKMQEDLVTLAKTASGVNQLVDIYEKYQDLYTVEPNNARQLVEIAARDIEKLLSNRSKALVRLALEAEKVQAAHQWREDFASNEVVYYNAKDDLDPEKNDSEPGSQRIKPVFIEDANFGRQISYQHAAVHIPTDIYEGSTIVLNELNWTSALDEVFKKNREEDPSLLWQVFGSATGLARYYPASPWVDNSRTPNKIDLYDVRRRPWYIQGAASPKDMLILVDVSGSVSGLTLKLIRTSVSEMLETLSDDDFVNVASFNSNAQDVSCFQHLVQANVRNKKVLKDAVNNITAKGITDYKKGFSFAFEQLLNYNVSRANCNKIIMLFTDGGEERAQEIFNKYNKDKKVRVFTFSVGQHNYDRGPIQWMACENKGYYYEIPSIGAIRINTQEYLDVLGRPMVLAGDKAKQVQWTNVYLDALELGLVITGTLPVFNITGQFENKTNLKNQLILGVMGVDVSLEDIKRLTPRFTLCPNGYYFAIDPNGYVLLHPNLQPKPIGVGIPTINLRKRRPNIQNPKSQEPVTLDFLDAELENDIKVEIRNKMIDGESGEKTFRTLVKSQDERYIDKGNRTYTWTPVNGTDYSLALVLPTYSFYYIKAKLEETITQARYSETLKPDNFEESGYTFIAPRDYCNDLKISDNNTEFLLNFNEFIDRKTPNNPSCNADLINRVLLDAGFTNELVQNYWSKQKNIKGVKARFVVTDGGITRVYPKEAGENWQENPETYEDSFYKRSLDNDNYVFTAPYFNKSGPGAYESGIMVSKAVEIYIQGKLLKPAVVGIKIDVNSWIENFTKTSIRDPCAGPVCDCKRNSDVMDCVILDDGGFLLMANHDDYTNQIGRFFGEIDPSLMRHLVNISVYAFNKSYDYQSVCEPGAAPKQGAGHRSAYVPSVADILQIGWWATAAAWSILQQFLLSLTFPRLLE
Method in brief: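 Contract-laboratory in vitro panel of 78 targets, run in agonist and/or antagonist modes under provider SOPs over 0.005 to 100 μM. Panel formats included enzyme fragment complementation, FLIPR-based cellular assays, kinase binding and enzymatic assays.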

CYP2B6 = CYP2B6 (Homo sapiens, UniProt P20813); conditions: 0.01, 0.1, 1, 10, and 100 μM, pooled human liver microsomes 0.5 mg/mL
r1 and r2 relaxivity = type: physicochemical
Method in brief: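 For the 1.4 T conditions, test compound was prepared at 0.125, 0.25, 0.5, 1 and 2 mM in HSA (40 mg/mL), water or PBS. T1 and T2 were measured on a benchtop relaxometer at 37°C.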

bone marrow of ICR mice = assay: Micronucleus assay in ICR mice; type: in vivo, mouse; conditions: ICR mice, 1.39, 0.70, and 0.35 mmol/kg/d for 2 days
Method in brief: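 Male ICR mice, 32 in total, were dosed once daily for 2 days: vehicle, 500 or 1000 mg/kg/d (6 per group) or 2000 mg/kg/d (8 mice). Cyclophosphamide monohydrate served as positive control. Bone marrow was collected about 22.5 h after the final dose and scored for micronuclei and for polychromatic to total erythrocytes.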

OCT2 = OCT2 (Homo sapiens, UniProt O15244); assay: OCT2 inhibition, HEK293 cells; type: in vitro ADME; conditions: 1, 5, 10, 50, and 100 μM
Chain of OCT2 (O15244 whole entry): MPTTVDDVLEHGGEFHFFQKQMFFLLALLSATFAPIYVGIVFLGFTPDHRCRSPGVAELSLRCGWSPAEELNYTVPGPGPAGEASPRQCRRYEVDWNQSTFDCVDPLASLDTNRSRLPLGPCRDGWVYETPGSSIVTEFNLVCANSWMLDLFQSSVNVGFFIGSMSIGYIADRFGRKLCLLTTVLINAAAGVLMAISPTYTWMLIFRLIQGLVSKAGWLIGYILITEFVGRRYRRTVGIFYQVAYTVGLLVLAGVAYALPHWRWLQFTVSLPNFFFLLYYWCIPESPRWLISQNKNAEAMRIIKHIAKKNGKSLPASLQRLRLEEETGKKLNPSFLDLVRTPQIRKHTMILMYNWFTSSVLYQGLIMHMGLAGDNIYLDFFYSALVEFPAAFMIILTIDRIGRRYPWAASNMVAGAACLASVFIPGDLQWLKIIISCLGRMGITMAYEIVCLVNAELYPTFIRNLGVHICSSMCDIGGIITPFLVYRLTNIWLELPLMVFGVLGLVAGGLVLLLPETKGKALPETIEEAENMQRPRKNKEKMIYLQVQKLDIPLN

[3] = Metabolic stability in cynomolgus monkey hepatocytes; type: in vitro ADME; conditions: 2 hours of incubation, LC-MS/MS
CYP2C9 = CYP2C9 (Homo sapiens, UniProt P11712); assay: CYP2C9 inhibition in human liver microsomes; conditions: 0.01, 0.1, 1, 10, and 100 μM, pooled human liver microsomes 0.5 mg/mL
Chain of CYP2C9 (P11712 whole entry): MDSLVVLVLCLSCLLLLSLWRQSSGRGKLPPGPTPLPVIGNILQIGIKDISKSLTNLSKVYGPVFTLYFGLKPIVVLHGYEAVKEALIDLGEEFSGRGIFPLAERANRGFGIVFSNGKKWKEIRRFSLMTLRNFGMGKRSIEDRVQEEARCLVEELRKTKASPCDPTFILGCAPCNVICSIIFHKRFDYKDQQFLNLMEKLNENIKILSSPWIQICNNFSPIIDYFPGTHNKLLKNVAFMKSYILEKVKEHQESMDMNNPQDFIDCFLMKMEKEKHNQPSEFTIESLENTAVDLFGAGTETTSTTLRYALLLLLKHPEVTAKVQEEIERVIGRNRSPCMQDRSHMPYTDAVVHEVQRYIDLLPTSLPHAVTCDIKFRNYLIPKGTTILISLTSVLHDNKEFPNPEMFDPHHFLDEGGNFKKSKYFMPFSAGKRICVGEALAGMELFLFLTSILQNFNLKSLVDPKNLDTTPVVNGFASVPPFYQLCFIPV

[4] = Plasma protein binding, human plasma; type: in vitro ADME; conditions: 37°C, 3 min, 10 kDa ultrafiltration, Gd by ICP-OES, n = 4
Method in brief: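 Test compound at 50, 80 or 110 μM was incubated with human, dog or rat plasma (alongside HSA 40 mg/mL and PBS) at 37°C for 3 min. Mixtures were kept overnight and centrifuged to remove insolubles. Gd was measured by ICP-OES, and the binding ratio was taken as bound over total concentration.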

[5] = rats, single dose 1.39 mmol/kg, day 15, ICP-MS

ZD2-N3-Gd(HP-DO3A) [MT218]
Measured Concentration of Gd, Mean ([1]; Female rat, Bone, 0.15 mmol/kg/d daily IV 2 weeks): 0.19 μg/g Tissue | Measured Concentration of Gd, Mean ([1]; Female rat, Bone, 0.46 mmol/kg/d daily IV 2 weeks): 1.13 μg/g Tissue | Measured Concentration of Gd, Mean ([1]; Female rat, Bone, 1.39 mmol/kg/d daily IV 2 weeks): 4.90 μg/g Tissue | Measured Concentration of Gd, Mean ([1]; Female rat, Brain, 0.15 mmol/kg/d daily IV 2 weeks): BQL | Measured Concentration of Gd, Mean ([1]; Female rat, Brain, 0.46 mmol/kg/d daily IV 2 weeks): 0.03 μg/g Tissue | Measured Concentration of Gd, Mean ([1]; Female rat, Brain, 1.39 mmol/kg/d daily IV 2 weeks): 0.40 μg/g Tissue | Measured Concentration of Gd, Mean ([1]; Female rat, Colon, 0.15 mmol/kg/d daily IV 2 weeks): 0.15 μg/g Tissue | Measured Concentration of Gd, Mean ([1]; Female rat, Colon, 0.46 mmol/kg/d daily IV 2 weeks): 1.02 μg/g Tissue | Measured Concentration of Gd, Mean ([1]; Female rat, Colon, 1.39 mmol/kg/d daily IV 2 weeks): 3.44 μg/g Tissue | Measured Concentration of Gd, Mean ([1]; Female rat, Heart, 0.15 mmol/kg/d daily IV 2 weeks): BQL | Measured Concentration of Gd, Mean ([1]; Female rat, Heart, 0.46 mmol/kg/d daily IV 2 weeks): 3.17 μg/g Tissue | Measured Concentration of Gd, Mean ([1]; Female rat, Heart, 1.39 mmol/kg/d daily IV 2 weeks): 1.85 μg/g Tissue | Measured Concentration of Gd, Mean ([1]; Female rat, Jejunum, 0.15 mmol/kg/d daily IV 2 weeks): 0.23 μg/g Tissue | Measured Concentration of Gd, Mean ([1]; Female rat, Jejunum, 0.46 mmol/kg/d daily IV 2 weeks): 0.73 μg/g Tissue | Measured Concentration of Gd, Mean ([1]; Female rat, Jejunum, 1.39 mmol/kg/d daily IV 2 weeks): 3.26 μg/g Tissue | Measured Concentration of Gd, Mean ([1]; Female rat, Kidney, 0.15 mmol/kg/d daily IV 2 weeks): 26.46 μg/g Tissue | Measured Concentration of Gd, Mean ([1]; Female rat, Kidney, 0.46 mmol/kg/d daily IV 2 weeks): 100.81 μg/g Tissue | Measured Concentration of Gd, Mean ([1]; Female rat, Kidney, 1.39 mmol/kg/d daily IV 2 weeks): 346.00 μg/g Tissue | Measured Concentration of Gd, Mean ([1]; Female rat, Liver, 0.15 mmol/kg/d daily IV 2 weeks): 0.31 μg/g Tissue | Measured Concentration of Gd, Mean ([1]; Female rat, Liver, 0.46 mmol/kg/d daily IV 2 weeks): 1.03 μg/g Tissue | Measured Concentration of Gd, Mean ([1]; Female rat, Liver, 1.39 mmol/kg/d daily IV 2 weeks): 4.11 μg/g Tissue | Measured Concentration of Gd, Mean ([1]; Female rat, Lung, 0.15 mmol/kg/d daily IV 2 weeks): 0.20 μg/g Tissue | Measured Concentration of Gd, Mean ([1]; Female rat, Lung, 0.46 mmol/kg/d daily IV 2 weeks): 1.27 μg/g Tissue | Measured Concentration of Gd, Mean ([1]; Female rat, Lung, 1.39 mmol/kg/d daily IV 2 weeks): 3.86 μg/g Tissue | Measured Concentration of Gd, Mean ([1]; Female rat, Muscle, 0.15 mmol/kg/d daily IV 2 weeks): 0.03 μg/g Tissue | Measured Concentration of Gd, Mean ([1]; Female rat, Muscle, 0.46 mmol/kg/d daily IV 2 weeks): 0.21 μg/g Tissue | Measured Concentration of Gd, Mean ([1]; Female rat, Muscle, 1.39 mmol/kg/d daily IV 2 weeks): 1.27 μg/g Tissue | Measured Concentration of Gd, Mean ([1]; Female rat, Skin, 0.15 mmol/kg/d daily IV 2 weeks): 0.14 μg/g Tissue | Measured Concentration of Gd, Mean ([1]; Female rat, Skin, 0.46 mmol/kg/d daily IV 2 weeks): 1.26 μg/g Tissue | Measured Concentration of Gd, Mean ([1]; Female rat, Skin, 1.39 mmol/kg/d daily IV 2 weeks): 4.56 μg/g Tissue | Measured Concentration of Gd, Mean ([1]; Female rat, Spleen, 0.15 mmol/kg/d daily IV 2 weeks): 0.32 μg/g Tissue | Measured Concentration of Gd, Mean ([1]; Female rat, Spleen, 0.46 mmol/kg/d daily IV 2 weeks): 1.41 μg/g Tissue | Measured Concentration of Gd, Mean ([1]; Female rat, Spleen, 1.39 mmol/kg/d daily IV 2 weeks): 4.69 μg/g Tissue | Measured Concentration of Gd, Mean ([1]; Male rat, Bone, 0.15 mmol/kg/d daily IV 2 weeks): 0.28 μg/g Tissue | Measured Concentration of Gd, Mean ([1]; Male rat, Bone, 0.46 mmol/kg/d daily IV 2 weeks): 0.70 μg/g Tissue | Measured Concentration of Gd, Mean ([1]; Male rat, Bone, 1.39 mmol/kg/d daily IV 2 weeks): 5.85 μg/g Tissue | Measured Concentration of Gd, Mean ([1]; Male rat, Brain, 0.15 mmol/kg/d daily IV 2 weeks): BQL | Measured Concentration of Gd, Mean ([1]; Male rat, Brain, 0.46 mmol/kg/d daily IV 2 weeks): 0.07 μg/g Tissue | Measured Concentration of Gd, Mean ([1]; Male rat, Colon, 0.15 mmol/kg/d daily IV 2 weeks): 0.18 μg/g Tissue | Measured Concentration of Gd, Mean ([1]; Male rat, Colon, 0.46 mmol/kg/d daily IV 2 weeks): 0.79 μg/g Tissue | Measured Concentration of Gd, Mean ([1]; Male rat, Colon, 1.39 mmol/kg/d daily IV 2 weeks): 3.92 μg/g Tissue | Measured Concentration of Gd, Mean ([1]; Male rat, Heart, 0.15 mmol/kg/d daily IV 2 weeks): 0.14 μg/g Tissue | Measured Concentration of Gd, Mean ([1]; Male rat, Heart, 0.46 mmol/kg/d daily IV 2 weeks): 1.72 μg/g Tissue | Measured Concentration of Gd, Mean ([1]; Male rat, Heart, 1.39 mmol/kg/d daily IV 2 weeks): 2.56 μg/g Tissue | Measured Concentration of Gd, Mean ([1]; Male rat, Jejunum, 0.15 mmol/kg/d daily IV 2 weeks): 0.17 μg/g Tissue | Measured Concentration of Gd, Mean ([1]; Male rat, Jejunum, 0.46 mmol/kg/d daily IV 2 weeks): 0.73 μg/g Tissue | Measured Concentration of Gd, Mean ([1]; Male rat, Jejunum, 1.39 mmol/kg/d daily IV 2 weeks): 3.72 μg/g Tissue | Measured Concentration of Gd, Mean ([1]; Male rat, Kidney, 0.15 mmol/kg/d daily IV 2 weeks): 15.15 μg/g Tissue | Measured Concentration of Gd, Mean ([1]; Male rat, Kidney, 0.46 mmol/kg/d daily IV 2 weeks): 70.70 μg/g Tissue | Measured Concentration of Gd, Mean ([1]; Male rat, Kidney, 1.39 mmol/kg/d daily IV 2 weeks): 519.85 μg/g Tissue | Measured Concentration of Gd, Mean ([1]; Male rat, Liver, 0.15 mmol/kg/d daily IV 2 weeks): 0.22 μg/g Tissue | Measured Concentration of Gd, Mean ([1]; Male rat, Liver, 0.46 mmol/kg/d daily IV 2 weeks): 1.96 μg/g Tissue | Measured Concentration of Gd, Mean ([1]; Male rat, Liver, 1.39 mmol/kg/d daily IV 2 weeks): 4.85 μg/g Tissue | Measured Concentration of Gd, Mean ([1]; Male rat, Lung, 0.15 mmol/kg/d daily IV 2 weeks): BQL | Measured Concentration of Gd, Mean ([1]; Male rat, Lung, 0.46 mmol/kg/d daily IV 2 weeks): 1.33 μg/g Tissue | Measured Concentration of Gd, Mean ([1]; Male rat, Lung, 1.39 mmol/kg/d daily IV 2 weeks): 4.83 μg/g Tissue | Measured Concentration of Gd, Mean ([1]; Male rat, Muscle, 0.15 mmol/kg/d daily IV 2 weeks): BQL | Measured Concentration of Gd, Mean ([1]; Male rat, Muscle, 0.46 mmol/kg/d daily IV 2 weeks): 0.22 μg/g Tissue | Measured Concentration of Gd, Mean ([1]; Male rat, Muscle, 1.39 mmol/kg/d daily IV 2 weeks): 1.15 μg/g Tissue | Measured Concentration of Gd, Mean ([1]; Male rat, Skin, 0.15 mmol/kg/d daily IV 2 weeks): 0.13 μg/g Tissue | Measured Concentration of Gd, Mean ([1]; Male rat, Skin, 0.46 mmol/kg/d daily IV 2 weeks): 0.95 μg/g Tissue | Measured Concentration of Gd, Mean ([1]; Male rat, Skin, 1.39 mmol/kg/d daily IV 2 weeks): 2.31 μg/g Tissue | Measured Concentration of Gd, Mean ([1]; Male rat, Spleen, 0.15 mmol/kg/d daily IV 2 weeks): 0.37 μg/g Tissue | Measured Concentration of Gd, Mean ([1]; Male rat, Spleen, 0.46 mmol/kg/d daily IV 2 weeks): 1.12 μg/g Tissue | Measured Concentration of Gd, Mean ([1]; Male rat, Spleen, 1.39 mmol/kg/d daily IV 2 weeks): 6.04 μg/g Tissue | Gd concentration in other tissues relative to the kidney concentration [1, 5]: < 1/20 | Gd in the brain and muscles [1, 5]: not detected | Kd (EDB protein fragment): 3.45 µM | remaining MT218 [2]: 50.6% | inhibition rate (CAV1.2): 15.58% | inhibition of CYP2B6 activity (CYP2B6): did not inhibit | r1 Relaxivity (r1 and r2 relaxivity; 1.4 T, HSA aqueous solution (40 mg/mL), 37°C): 6.54 mM⁻¹ s⁻¹ | r1 Relaxivity (r1 and r2 relaxivity; 1.4 T, PBS, 37°C): 6.58 mM⁻¹ s⁻¹ | r1 Relaxivity (r1 and r2 relaxivity; 3.0 T, H2O, MRS 3000 scanner): 6.25 (H2O) mM^−1 s^−1 | r1 Relaxivity (r1 and r2 relaxivity; 3.0 T, PBS): 6.16 mM⁻¹ s⁻¹ | incidence of micronuclei vs vehicle control (bone marrow of ICR mice): no significant increase | ratio of polychromatic erythrocytes to total erythrocytes (bone marrow of ICR mice): no significant decrease | inhibition of OCT2 transporter activity (OCT2): no inhibition potential | remaining MT218 [3]: 82.9% | inhibition of CYP2C9 activity (CYP2C9): did not inhibit | binding ratio to plasma proteins ([4]; 50 μM): 47.31% | binding ratio to plasma proteins ([4]; 80 μM): 45.15% | binding ratio to plasma proteins ([4]; 110 μM): 40.50%
